{
  "source": "paper PMC10716778",
  "about": "(The Journal of Biological Chemistry, 2023)",
  "key": {"[1]": {"system": "Escherichia coli Top10 vector control (no β-lactamase)", "assay": "MIC by broth dilution, E. coli vector control", "format": "cell-based"}, "[2]": {"system": "Escherichia coli expressing KPC-2", "assay": "MIC by broth dilution, E. coli expressing KPC-2", "format": "cell-based"}, "[3]": {"system": "Escherichia coli expressing KPC-44", "assay": "MIC by broth dilution, E. coli expressing KPC-44", "format": "cell-based", "conditions": "for MIC: Escherichia coli; for fold lower MIC than WT KPC-2: E. coli expressing KPC-44 vs KPC-2"}, "[4]": {"system": "CC(C)(O/N=C(\\C(=O)N[C@@H]1C(=O)N2C(C(=O)[O-])=C(C[n+]3ccccc3)CS[C@H]12)c1csc(N)n1)C(=O)O", "assay": "purified protein, by the assay type", "conditions": "other: substrate hydrolysis by KPC-2, 30 °C, pH 7"}, "[5]": {"system": "C[C@@H](O)[C@H]1C(=O)N2C(C(=O)O)=C(SCCN=CN)C[C@H]12", "assay": "purified protein, by the assay type", "conditions": "other: substrate hydrolysis by KPC-2, 30 °C, pH 7"}, "[6]": {"system": "C[C@@H](O)[C@H]1C(=O)N2C(C(=O)O)=C(S[C@@H]3CN[C@H](C(=O)N(C)C)C3)[C@H](C)[C@H]12", "assay": "purified protein, by the assay type", "conditions": "other: substrate hydrolysis by KPC-2, 30 °C, pH 7"}, "KPC-44 [7]": {"target": "T1, KPC-44 (Klebsiella pneumoniae, UniProt Q9F663, DUP260-274)", "format": "biochemical", "conditions": "for kcat / Km: substrate hydrolysis by KPC-44, 30 °C; for kcat: 50 mM sodium phosphate pH 7; for Km: pH 7; for fold lower kcat than KPC-2 / fold lower kcat/KM than KPC-2: KPC-44 vs KPC-2"}, "KPC-2 [8]": {"target": "T2, KPC-2 (Klebsiella pneumoniae, UniProt Q9F663)", "assay": "Steady-state kinetics of β-lactam hydrolysis by KPC-2", "conditions": "substrate hydrolysis by KPC-2; 30 °C, 50 mM sodium phosphate pH 7"}, "KPC-2 [9]": {"target": "T2, KPC-2", "assay": "Inhibition of nitrocefin hydrolysis", "format": "biochemical"}, "KPC-44 [10]": {"target": "T1, KPC-44", "assay": "Inhibition of nitrocefin hydrolysis", "format": "biochemical"}, "KPC-2 [11]": {"target": "T2, KPC-2", "assay": "Decarbamylation/deborylation rate", "format": "biochemical", "conditions": "jump dilution, 30 °C", "summary_of_the_method": "(§1)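 It was then diluted 100-fold into the same buffer and added to 200 μM nitrocefin at 1:10. Recovery of activity was followed continuously at A482, 30 °C. Vaborbactam deborylation was run the same way.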"}, "KPC-44 [12]": {"target": "T1, KPC-44", "assay": "Decarbamylation/deborylation rate", "format": "biochemical", "conditions": "for k-2: KPC-44, jump dilution, 30 °C", "summary_of_the_method": "as §1"}},
  "data": [
    {"molecule": "CC(C)(O/N=C(\\C(=O)N[C@@H]1C(=O)N2C(C(=O)[O-])=C(C[n+]3ccccc3)CS[C@H]12)c1csc(N)n1)C(=O)O", "note": "[Ceftazidime]", "values": [
      {"measurement": "MIC", "setting": "[1]", "result": 0.5, "unit": "µg/mL"},
      {"measurement": "MIC", "setting": "[2]", "result": 2, "unit": "µg/mL"},
      {"measurement": "MIC", "setting": "[3]", "result": 8, "unit": "µg/mL"}
    ]},
    {"molecule": "KPC-2 (Klebsiella pneumoniae)", "values": [
      {"measurement": "kcat", "setting": "[4]", "result": "> 0.8", "unit": "s⁻¹"},
      {"measurement": "kcat/Km", "setting": "[4]", "result": "1100 ± 66", "unit": "M⁻¹ s⁻¹"},
      {"measurement": "Km", "setting": "[5]", "result": "130 ± 33", "unit": "µM"},
      {"measurement": "kcat", "setting": "[5]", "result": "50 ± 4.5", "unit": "s⁻¹"},
      {"measurement": "kcat/Km", "setting": "[5]", "result": "380000 ± 100000", "unit": "M⁻¹ s⁻¹"},
      {"measurement": "Km", "setting": "[6]", "result": "19 ± 2.9", "unit": "µM"},
      {"measurement": "kcat", "setting": "[6]", "result": "3.3 ± 0.18", "unit": "s⁻¹"},
      {"measurement": "kcat/Km", "setting": "[6]", "result": "170000 ± 28000", "unit": "M⁻¹ s⁻¹"}
    ]},
    {"molecule": "O=C(Cc1cccs1)N[C@@H]1C(=O)N2C(C(=O)O)=C(/C=C/c3ccc([N+](=O)[O-])cc3[N+](=O)[O-])CS[C@H]12", "note": "[Nitrocefin]", "values": [
      {"measurement": "kcat", "setting": "KPC-44 [7]", "result": "20 ± 0.67", "unit": "s⁻¹"},
      {"measurement": "Km", "setting": "KPC-44 [7]", "result": "16 ± 1.4", "unit": "µM"},
      {"measurement": "kcat", "setting": "KPC-2 [8]", "result": "130 ± 2.2", "unit": "s⁻¹"}
    ]},
    {"molecule": "C[C@@H](O)[C@H]1C(=O)N2C(C(=O)O)=C(SCCN=CN)C[C@H]12", "note": "[Imipenem]", "values": [
      {"measurement": "MIC", "setting": "[1]", "result": 0.25, "unit": "µg/mL"},
      {"measurement": "MIC", "setting": "[2]", "result": 1.5, "unit": "µg/mL"},
      {"measurement": "fold lower MIC than WT KPC-2", "setting": "[3]", "result": 2, "unit": "fold"},
      {"measurement": "fold higher MIC than negative control", "setting": "[3]; E. coli expressing KPC-44 vs no β-lactamase control", "result": 3, "unit": "fold"},
      {"measurement": "MIC", "setting": "[3]", "result": 0.75, "unit": "µg/mL"},
      {"measurement": "fold lower kcat than KPC-2", "setting": "KPC-44 [7]", "result": 8, "unit": "fold"},
      {"measurement": "fold lower kcat/KM than KPC-2", "setting": "KPC-44 [7]", "result": 4, "unit": "fold"},
      {"measurement": "kcat", "setting": "KPC-44 [7]", "result": "6.4 ± 0.33", "unit": "s⁻¹"},
      {"measurement": "Km", "setting": "KPC-44 [7]", "result": "57 ± 7.1", "unit": "µM"}
    ]},
    {"molecule": "O=C(O)C[C@@H]1CC[C@H](NC(=O)Cc2cccs2)B(O)O1", "note": "[Vaborbactam]", "values": [
      {"measurement": "IC50", "setting": "KPC-2 [9]", "result": "130 ± 5.4", "unit": "nM"},
      {"measurement": "IC50", "setting": "KPC-44 [10]", "result": "220 ± 0.92", "unit": "nM"},
      {"measurement": "fold difference in IC50 (less potent versus KPC-44 compared to KPC-2)", "setting": "KPC-44 [10]; KPC-44 vs KPC-2", "result": "less than 2 fold"},
      {"measurement": "k-2", "setting": "KPC-2 [11]", "result": "(1.2 ± 0.014) × 10^−5 s^−1"},
      {"measurement": "k-2", "setting": "KPC-44 [12]", "result": "(2.9 ± 0.047) × 10^−5 s^−1"},
      {"measurement": "fold higher k-2 than KPC-2", "setting": "KPC-44 [12]; KPC-44 vs KPC-2", "result": 3, "unit": "fold"}
    ]},
    {"molecule": "C[C@@H](O)[C@H]1C(=O)N2C(C(=O)O)=C(S[C@@H]3CN[C@H](C(=O)N(C)C)C3)[C@H](C)[C@H]12", "note": "[Meropenem]", "values": [
      {"measurement": "MIC", "setting": "[1]", "result": 0.25, "unit": "µg/mL"},
      {"measurement": "MIC", "setting": "[2]", "result": 0.375, "unit": "µg/mL"},
      {"measurement": "MIC", "setting": "[3]", "result": 0.25, "unit": "µg/mL"},
      {"measurement": "fold lower kcat than KPC-2", "setting": "KPC-44 [7]", "result": 7, "unit": "fold"},
      {"measurement": "fold lower kcat/KM than KPC-2", "setting": "KPC-44 [7]", "result": 3, "unit": "fold"},
      {"measurement": "kcat", "setting": "KPC-44 [7]", "result": "0.46 ± 0.022", "unit": "s⁻¹"},
      {"measurement": "Km", "setting": "KPC-44 [7]", "result": "7.3 ± 1.4", "unit": "µM"}
    ]},
    {"molecule": "O=C(O)[C@H]1/C(=C/CO)O[C@@H]2CC(=O)N21", "note": "[Clavulanate]", "values": [
      {"measurement": "IC50", "setting": "KPC-44 [10]", "result": "4800 ± 170", "unit": "nM"}
    ]},
    {"molecule": "CC1(C)S[C@@H]2[C@H](NC(=O)[C@H](N)c3ccccc3)C(=O)N2[C@H]1C(=O)O", "note": "[Ampicillin]", "values": [
      {"measurement": "MIC", "setting": "[1]", "result": 4, "unit": "µg/mL"},
      {"measurement": "MIC", "setting": "[2]", "result": 128, "unit": "µg/mL"},
      {"measurement": "fold lower MIC than WT KPC-2", "setting": "[3]", "result": 2, "unit": "fold"},
      {"measurement": "MIC", "setting": "[3]", "result": 64, "unit": "µg/mL"},
      {"measurement": "kcat", "setting": "KPC-44 [7]", "result": "126 ± 5", "unit": "s⁻¹"},
      {"measurement": "Km", "setting": "KPC-44 [7]", "result": "232 ± 22", "unit": "µM"}
    ]},
    {"molecule": "NC(=O)[C@@H]1CC[C@@H]2CN1C(=O)N2OS(=O)(=O)O", "note": "[Avibactam]", "values": [
      {"measurement": "k-2", "setting": "KPC-2 [11]", "result": "(9.6 ± 0.020) × 10^−5 s^−1"},
      {"measurement": "k-2", "setting": "KPC-44 [12]", "result": "(7.1 ± 0.32) × 10^−5 s^−1"}
    ]}
  ]
}
